Test results published in ChEMBL document CHEMBL1153578, “Synthesis and evaluation of anti-tumor activities of N4 fatty acyl amino acid derivatives of 1-beta-arabinofuranosylcytosine” (Eur J Med Chem, 2009).

Legend:
HL-60 = assay: Cytotoxicity against human HL60 cells after 48 hrs by MTT assay; assay type: functional, cell-based; settings: HL-60, 48 h
Summary of the method: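 HL-60 cells were grown in RPMI 1640 with 10% FBS and penicillin/streptomycin, seeded at 5 × 10⁴/mL, and exposed to 5 concentrations (0.01–1.00) in PBS with 4% DMSO, in triplicate. MTT was added at 5 mg/mL for 4 h at 37 °C. Plates were centrifuged (1000 r/min, 10 min), supernatant discarded, and crystals dissolved in DMSO. Read at OD 570/630 nm, blank-corrected against control; IC50 = concentration giving 50% cell death.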

HeLa = assay: Cytotoxicity against human HeLa cells after 48 hrs by MTT assay; assay type: functional, cell-based
Summary of the method: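 HeLa cells were grown in DMEM with 10% FBS and penicillin/streptomycin, seeded at 5 × 10⁴/mL, and treated with 0.5, 1.0, 5.0, 10 and 50 of compound in PBS with 4% DMSO, in triplicate. MTT (5 mg/mL) was added for 4 h at 37 °C without centrifugation, then supernatant removed and formazan dissolved in DMSO. Read at 570 nm (reference 630 nm) with survival normalized to medium-blanked control; IC50 = concentration causing 50% cell death.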

CCRF S-180 [1] = assay: Antitumor activity against mouse S180 cells xenografted in ip dosed Kunming mouse assessed as tumor growth inhibition after 7 days; assay type: functional
Summary of the method: (§1)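 Kunming mice received 0.2 mL of S180 cells (passaged in mouse abdomen, harvested day 8, 2.0 × 10⁷/mL) and were randomized into groups of 10. Compounds were given at 7.8 mmol/L in 0.5% CMC-Na (solution or suspension), 0.2 mL i.p. daily for 7 days. Mice were then sacrificed and tumors weighed. Inhibition = (mean control weight − mean treated weight)/mean control weight × 100%.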

CCRF S-180 [2] = assay: Antitumor activity against mouse S180 cells xenografted in ip dosed Kunming mouse assessed as tumor weight after 7 days; assay type: functional; summary of the method: as §1
[3] = Lipophilicity, log P of the compound; assay type: physicochemical; settings: octanol/water

logP [3]	SMILES	IC50 (HL-60) [µM]	IC50 (HeLa) [µM]	TGI (CCRF S-180 [1]) [%]	Activity (CCRF S-180 [2]) [g]
0.25	CCCCCCCCCCCCCC(=O)N[C@@H](CCC(=O)O)C(=O)Nc1ccn([C@H]2O[C@@H](CO)[C@H](O)[C@H]2O)c(=O)n1	0.502	41	24.6	0.958
0.97	CCCCCCCCCCCCCCCCCC(=O)N[C@@H](Cc1ccc(O)cc1)C(=O)Nc1ccn([C@H]2O[C@@H](CO)[C@H](O)[C@H]2O)c(=O)n1	1.15	10	16.5	1.06
0.9	CCCCCCCCCCCCCC(=O)N[C@H](C(=O)Nc1ccn([C@H]2O[C@@H](CO)[C@H](O)[C@H]2O)c(=O)n1)C(C)C	32.3	26	8.4	1.163
	Nc1ccn([C@@H]2O[C@H](CO)[C@@H](O)[C@@H]2O)c(=O)n1 [CYTARABINE]	0.118	464		
0.88	CCCCCCCCCCCCCC(=O)N[C@@H](CCSC)C(=O)Nc1ccn([C@H]2O[C@@H](CO)[C@H](O)[C@H]2O)c(=O)n1	0.272	8.02	37.6	0.793
0.81	CCCCCCCCCC(=O)N[C@@H](Cc1ccc(O)cc1)C(=O)Nc1ccn([C@H]2O[C@@H](CO)[C@H](O)[C@H]2O)c(=O)n1	2.98	1	19.1	1.028
1.09	CCCCCCCCCCCCCCCCCC(=O)N[C@@H](CCSC)C(=O)Nc1ccn([C@H]2O[C@@H](CO)[C@H](O)[C@H]2O)c(=O)n1	0.803	9	65.5	0.438
0.76	CCCCCCCCCC(=O)N[C@@H](CCCNC(=N)N)C(=O)Nc1ccn([C@H]2O[C@@H](CO)[C@H](O)[C@H]2O)c(=O)n1	0.584	6	15.7	1.071
0.78	CCCCCCCCCC(=O)N[C@H](C(=O)Nc1ccn([C@H]2O[C@@H](CO)[C@H](O)[C@H]2O)c(=O)n1)C(C)C	2.04	4.99	7	1.181
0.68	CCCCCCCCCC(=O)N[C@@H](CCSC)C(=O)Nc1ccn([C@H]2O[C@@H](CO)[C@H](O)[C@H]2O)c(=O)n1	0.28	3	25.6	0.944
0.61	CCCCCCCCCCCCCCCCCC(=O)N[C@@H](CCCNC(=N)N)C(=O)Nc1ccn([C@H]2O[C@@H](CO)[C@H](O)[C@H]2O)c(=O)n1	1.7	12.1	8.1	1.168
0.45	CCCCCCCCCCCCCC(=O)N[C@@H](CCCNC(=N)N)C(=O)Nc1ccn([C@H]2O[C@@H](CO)[C@H](O)[C@H]2O)c(=O)n1	0.405	32	39.2	0.773
0.5	CCCCCCCCCCCCCCCCCC(=O)N[C@@H](CCC(=O)O)C(=O)Nc1ccn([C@H]2O[C@@H](CO)[C@H](O)[C@H]2O)c(=O)n1	1.14	19	12.9	1.106
0.9	CCCCCCCCCCCCCC(=O)N[C@@H](Cc1ccc(O)cc1)C(=O)Nc1ccn([C@H]2O[C@@H](CO)[C@H](O)[C@H]2O)c(=O)n1	1.71	39.1	11.4	1.125
0.91	CCCCCCCCCCCCCCCCCC(=O)N[C@H](C(=O)Nc1ccn([C@H]2O[C@@H](CO)[C@H](O)[C@H]2O)c(=O)n1)C(C)C	31.9	13	58.9	0.523
-0.28	CCCCCCCCCC(=O)N[C@@H](CCC(=O)O)C(=O)Nc1ccn([C@H]2O[C@@H](CO)[C@H](O)[C@H]2O)c(=O)n1	1.86	5	15.6	1.072
